From ChEMBL document CHEMBL4715736, “Identification of anticancer agents based on the thieno[2,3-b]pyridine and 1H-pyrazole molecular scaffolds” (2016)

Each compound was assayed on SR (assay: Growth inhibition of human SR cells assessed as cell growth at 0.01 uM incubated for 48 hrs by sulforhodamine B assay relative to control). Details: read-out: Activity.
Format: functional
For `Cc1cc(C)c(NC(=O)c2sc3nc4c(cc3c2N)CN(Cc2ccccc2)CC4)c(C)c1`, the growth at 0.01 µM was 100%.

The compounds below were run on HOP-92 (assay: Growth inhibition of human HOP-92 cells assessed as cell growth at 0.01 uM incubated for 48 hrs by sulforhodamine B assay relative to control). Details: read-out: Activity.
Format: functional
For `Cc1cc(C)c(NC(=O)c2sc3nc4c(cc3c2N)CN(Cc2ccccc2)CC4)c(C)c1`, the growth at 0.01 µM was 85%.

What follows are compounds tested on NCI-H23 (assay: Growth inhibition of human NCI-H23 cells assessed as cell growth at 0.01 uM incubated for 48 hrs by sulforhodamine B assay relative to control). Details: read-out: Activity.
Format: functional
`Cc1cc(C)c(NC(=O)c2sc3nc4c(cc3c2N)CN(Cc2ccccc2)CC4)c(C)c1` gave a growth at 0.01 µM of 102%.

These compounds were tested on HCT-116 (assay: Growth inhibition of human HCT-116 cells assessed as cell growth at 0.01 uM incubated for 48 hrs by sulforhodamine B assay relative to control). Details: read-out: Activity.
Format: functional
`Cc1cc(C)c(NC(=O)c2sc3nc4c(cc3c2N)CN(Cc2ccccc2)CC4)c(C)c1` showed a growth at 0.01 µM of 93%.

The compounds below were run on A498 (assay: Growth inhibition of human A498 cells assessed as cell growth at 0.01 uM incubated for 48 hrs by sulforhodamine B assay relative to control). Details: read-out: Activity.
Format: functional
Method in brief: (§1)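 NCI Developmental Therapeutics Program NCI60 panel. Compounds that were active in the 10 µM one-dose screen went on to dose–response testing. Growth at each concentration is expressed relative to untreated control (100%). GI50 (concentration giving 50% of maximal inhibition of proliferation) and TGI (concentration giving total growth inhibition) were derived from the curves.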
In the case of `Cc1cc(C)c(NC(=O)c2sc3nc4c(cc3c2N)CN(Cc2ccccc2)CC4)c(C)c1`, the growth at 0.01 µM is reported as 87%.

These compounds were tested on SR (assay: Growth inhibition of human SR cells assessed as cell growth at 0.1 uM incubated for 48 hrs by sulforhodamine B assay relative to control). Details: read-out: Activity.
Format: functional
With `Cc1cc(C)c(NC(=O)c2sc3nc4c(cc3c2N)CN(Cc2ccccc2)CC4)c(C)c1` the growth at 0.1 µM was 103%.

Each compound was assayed on OVCAR-5 (assay: Growth inhibition of human OVCAR-5 cells assessed as cell growth at 0.1 uM incubated for 48 hrs by sulforhodamine B assay relative to control). Details: read-out: Activity.
Format: functional
Compound `Cc1cc(C)c(NC(=O)c2sc3nc4c(cc3c2N)CN(Cc2ccccc2)CC4)c(C)c1` has a growth at 0.1 µM of 96%.

Each compound was assayed on TK-10 (assay: Growth inhibition of human TK-10 cells assessed as cell growth at 0.1 uM incubated for 48 hrs by sulforhodamine B assay relative to control). Details: read-out: Activity.
Format: functional
For `Cc1cc(C)c(NC(=O)c2sc3nc4c(cc3c2N)CN(Cc2ccccc2)CC4)c(C)c1`, the growth at 0.1 µM was 104%.

The compounds below were run on UO-31 (assay: Growth inhibition of human UO-31 cells assessed as cell growth at 0.1 uM incubated for 48 hrs by sulforhodamine B assay relative to control). Details: read-out: Activity.
Format: functional
`Cc1cc(C)c(NC(=O)c2sc3nc4c(cc3c2N)CN(Cc2ccccc2)CC4)c(C)c1` was tested, and the growth at 0.1 µM was 88%.

What follows are compounds tested on A549 (assay: Growth inhibition of human A549/ATCC cells assessed as cell growth at 1 uM incubated for 48 hrs by sulforhodamine B assay relative to control). Details: read-out: Activity.
Format: functional
Method in brief: as §1
In the case of `Cc1cc(C)c(NC(=O)c2sc3nc4c(cc3c2N)CN(Cc2ccccc2)CC4)c(C)c1`, the growth at 1 µM is reported as 90%.

The compounds below were run on NCI-H23 (assay: Growth inhibition of human NCI-H23 cells assessed as cell growth at 1 uM incubated for 48 hrs by sulforhodamine B assay relative to control). Details: read-out: Activity.
Format: functional
`Cc1cc(C)c(NC(=O)c2sc3nc4c(cc3c2N)CN(Cc2ccccc2)CC4)c(C)c1` gave a growth at 1 µM of 93%.

Each compound was assayed on NCI-H322M (assay: Growth inhibition of human NCI-H322M cells assessed as cell growth at 1 uM incubated for 48 hrs by sulforhodamine B assay relative to control). Details: read-out: Activity.
Format: functional
With `Cc1cc(C)c(NC(=O)c2sc3nc4c(cc3c2N)CN(Cc2ccccc2)CC4)c(C)c1` the growth at 1 µM was 102%.

These compounds were tested on NCI-H460 (assay: Growth inhibition of human NCI-H460 cells assessed as cell growth at 1 uM incubated for 48 hrs by sulforhodamine B assay relative to control). Details: read-out: Activity.
Format: functional
With `Cc1cc(C)c(NC(=O)c2sc3nc4c(cc3c2N)CN(Cc2ccccc2)CC4)c(C)c1` the growth at 1 µM was 96%.

Each compound was assayed on 786-0 (assay: Growth inhibition of human 786-0 cells assessed as cell growth at 1 uM incubated for 48 hrs by sulforhodamine B assay relative to control). Details: read-out: Activity.
Format: functional
Method in brief: as §1
In the case of `Cc1cc(C)c(NC(=O)c2sc3nc4c(cc3c2N)CN(Cc2ccccc2)CC4)c(C)c1`, the growth at 1 µM is reported as 82%.

Each compound was assayed on CAKI-1 (assay: Growth inhibition of human CAKI-1 cells assessed as cell growth at 1 uM incubated for 48 hrs by sulforhodamine B assay relative to control). Details: read-out: Activity.
Format: functional
Method in brief: as §1
Compound `Cc1cc(C)c(NC(=O)c2sc3nc4c(cc3c2N)CN(Cc2ccccc2)CC4)c(C)c1` has a growth at 1 µM of 76%.

Each compound was assayed on PC-3 (assay: Growth inhibition of human PC-3 cells assessed as cell growth at 1 uM incubated for 48 hrs by sulforhodamine B assay relative to control). Details: read-out: Activity.
Format: functional
For `Cc1cc(C)c(NC(=O)c2sc3nc4c(cc3c2N)CN(Cc2ccccc2)CC4)c(C)c1`, the growth at 1 µM was 75%.

These compounds were tested on CCRF-CEM (assay: Growth inhibition of human CCRF-CEM cells assessed as cell growth at 100 uM incubated for 48 hrs by sulforhodamine B assay relative to control). Details: read-out: Activity.
Format: functional
Method in brief: as §1
Compound `Cc1cc(C)c(NC(=O)c2sc3nc4c(cc3c2N)CN(Cc2ccccc2)CC4)c(C)c1` has a growth at 100 µM of -3%.

These compounds were tested on NCI-H23 (assay: Growth inhibition of human NCI-H23 cells assessed as cell growth at 100 uM incubated for 48 hrs by sulforhodamine B assay relative to control). Details: read-out: Activity.
Format: functional
In the case of `Cc1cc(C)c(NC(=O)c2sc3nc4c(cc3c2N)CN(Cc2ccccc2)CC4)c(C)c1`, the growth at 100 µM is reported as 13%.

Each compound was assayed on NCI-H322M (assay: Growth inhibition of human NCI-H322M cells assessed as cell growth at 100 uM incubated for 48 hrs by sulforhodamine B assay relative to control). Details: read-out: Activity.
Format: functional
`Cc1cc(C)c(NC(=O)c2sc3nc4c(cc3c2N)CN(Cc2ccccc2)CC4)c(C)c1` showed a growth at 100 µM of 39%.

The compounds below were run on NCI-H522 (assay: Growth inhibition of human NCI-H522 cells assessed as cell growth at 100 uM incubated for 48 hrs by sulforhodamine B assay relative to control). Details: read-out: Activity.
Format: functional
`Cc1cc(C)c(NC(=O)c2sc3nc4c(cc3c2N)CN(Cc2ccccc2)CC4)c(C)c1` was tested, and the growth at 100 µM was -29%.

The compounds below were run on HT-29 (assay: Growth inhibition of human HT-29 cells assessed as cell growth at 100 uM incubated for 48 hrs by sulforhodamine B assay relative to control). Details: read-out: Activity.
Format: functional
For `Cc1cc(C)c(NC(=O)c2sc3nc4c(cc3c2N)CN(Cc2ccccc2)CC4)c(C)c1`, the growth at 100 µM was -26%.

These compounds were tested on SNB-75 (assay: Growth inhibition of human SNB-75 cells assessed as cell growth at 100 uM incubated for 48 hrs by sulforhodamine B assay relative to control). Details: read-out: Activity.
Format: functional
`Cc1cc(C)c(NC(=O)c2sc3nc4c(cc3c2N)CN(Cc2ccccc2)CC4)c(C)c1` was tested, and the growth at 100 µM was -9%.

What follows are compounds tested on UACC-257 (assay: Growth inhibition of human UACC-257 cells assessed as cell growth at 100 uM incubated for 48 hrs by sulforhodamine B assay relative to control). Details: read-out: Activity.
Format: functional
`Cc1cc(C)c(NC(=O)c2sc3nc4c(cc3c2N)CN(Cc2ccccc2)CC4)c(C)c1` showed a growth at 100 µM of 17%.

What follows are compounds tested on UACC-62 (assay: Growth inhibition of human UACC-62 cells assessed as cell growth at 100 uM incubated for 48 hrs by sulforhodamine B assay relative to control). Details: read-out: Activity.
Format: functional
For `Cc1cc(C)c(NC(=O)c2sc3nc4c(cc3c2N)CN(Cc2ccccc2)CC4)c(C)c1`, the growth at 100 µM was -22%.

The compounds below were run on BT-549 (assay: Growth inhibition of human BT-549 cells assessed as cell growth at 100 uM incubated for 48 hrs by sulforhodamine B assay relative to control). Details: read-out: Activity.
Format: functional
For `Cc1cc(C)c(NC(=O)c2sc3nc4c(cc3c2N)CN(Cc2ccccc2)CC4)c(C)c1`, the growth at 100 µM was -9%.

Each compound was assayed on MDA-MB-468 (assay: Growth inhibition of human MDA-MB-468 cells assessed as cell growth at 100 uM incubated for 48 hrs by sulforhodamine B assay relative to control). Details: read-out: Activity.
Format: functional
`Cc1cc(C)c(NC(=O)c2sc3nc4c(cc3c2N)CN(Cc2ccccc2)CC4)c(C)c1` showed a growth at 100 µM of -1%.
